# Measurements as given in PubChem BioAssay AID602425 (Sanford-Burnham Center for Chemical Genomics, 2012).
# pIC50: −log10 of the molar value. Activity calls are given as the source filed them.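 Rule for the calls: active = IC50 of 80 µM or lower; inactive = the rest.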
# Biological target: glucose-6-phosphate dehydrogenase-6-phosphogluconolactonase (PfGluPho) [Plasmodium falciparum 3D7]
# Experiment: PfG6PD enzyme inhibitors, kinetic orthogonal readout, SAR follow-up, orthogonal assay for PfG6PD antimalarial inhibitor project, biochemical, kinetic direct NADPH detection, set 3 (AID 602425)
# Conditions: recombinant PfG6PDH, direct NADPH fluorescence kinetic
# Method in brief: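 Also added: G6P 20 µM and NADP 3 µM final / Assay system: PfG6PDH enzyme / Quantity: enzyme 0.2 µg/mL final / Detection: kinetic NADPH fluorescence, excitation 340 nm, emission 450 nm / Medium: pH 7.5 Tris-HCl (50 mM), 3.3 mM MgCl2, Tween 20, BSA / Timing: reads at 5-min intervals / Doses: test compounds in dose-response series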
IC50,pIC50,SMILES
> 80 µM (inactive),–,CCCN1CCC(NC(=O)c2ccc3c(c2)NC(=O)c2ccccc2S3)C1 (configuration not stated)
–,4.31,CCN1CCC[C@@H]1CNC(=O)c1ccc2c(c1)NC(=O)c1cc(F)ccc1S2
–,4.63,CN1CCCC1CNC(=O)c1ccc2c(c1)NC(=O)c1ccccc1S2 (configuration not stated)
–,4.39,O=C(NC[C@H]1CCCN1)c1ccc2c(c1)NC(=O)c1ccccc1S2
–,4.15,CN1CCCCC1CNC(=O)c1ccc2c(c1)NC(=O)c1ccccc1S2 (configuration not stated)
> 80 µM (inactive),–,CCN1CCC(NC(=O)c2ccc3c(c2)NC(=O)c2ccccc2S3)C1 (configuration not stated)
> 80 µM (inactive),–,CCN1CCC[C@@H]1CNC(=O)c1ccc2c(c1)NC(=O)c1ccccc1N2
–,4.94,CCCN1CCC[C@@H]1CNC(=O)c1ccc2c(c1)NC(=O)c1ccccc1S2
> 80 µM (inactive),–,CN1CCC(NC(=O)c2ccc3c(c2)NC(=O)c2ccccc2S3)C1 (configuration not stated)
–,4.38,CCCCCCN1CCCC1CNC(=O)c1ccc2c(c1)NC(=O)c1ccccc1S2 (configuration not stated)
–,5.36,CCN1CCC[C@@H]1CNC(=O)c1ccc2c(c1)NC(=O)c1ccc(F)cc1S2
–,4.20,CCCN1CCCCC1CNC(=O)c1ccc2c(c1)NC(=O)c1ccccc1S2 (configuration not stated)
–,6.67,CCN1CCC[C@@H]1CNC(=O)c1ccc2c(c1)NC(=O)c1cccc(C)c1S2
–,4.73,CCCCN1CCCC1CNC(=O)c1ccc2c(c1)NC(=O)c1ccccc1S2 (configuration not stated)
–,4.61,CCN1CCC[C@@H]1CNC(=O)c1ccc2c(c1)NC(=O)c1cc(C)ccc1S2
> 80 µM (inactive),–,CCN1CCCCC1CNC(=O)c1ccc2c(c1)NC(=O)c1ccccc1S2 (configuration not stated)
–,4.38,O=C(NCC1CCCCN1)c1ccc2c(c1)NC(=O)c1ccccc1S2 (configuration not stated)
